Measurements of several laboratories.
Target: Inhibitor of nuclear factor kappa-B kinase subunit beta (IKBKB, Homo sapiens, UniProt O14920)
Method: competition with immobilised ligand
Sequence (O14920 1-756, as in one of the studies): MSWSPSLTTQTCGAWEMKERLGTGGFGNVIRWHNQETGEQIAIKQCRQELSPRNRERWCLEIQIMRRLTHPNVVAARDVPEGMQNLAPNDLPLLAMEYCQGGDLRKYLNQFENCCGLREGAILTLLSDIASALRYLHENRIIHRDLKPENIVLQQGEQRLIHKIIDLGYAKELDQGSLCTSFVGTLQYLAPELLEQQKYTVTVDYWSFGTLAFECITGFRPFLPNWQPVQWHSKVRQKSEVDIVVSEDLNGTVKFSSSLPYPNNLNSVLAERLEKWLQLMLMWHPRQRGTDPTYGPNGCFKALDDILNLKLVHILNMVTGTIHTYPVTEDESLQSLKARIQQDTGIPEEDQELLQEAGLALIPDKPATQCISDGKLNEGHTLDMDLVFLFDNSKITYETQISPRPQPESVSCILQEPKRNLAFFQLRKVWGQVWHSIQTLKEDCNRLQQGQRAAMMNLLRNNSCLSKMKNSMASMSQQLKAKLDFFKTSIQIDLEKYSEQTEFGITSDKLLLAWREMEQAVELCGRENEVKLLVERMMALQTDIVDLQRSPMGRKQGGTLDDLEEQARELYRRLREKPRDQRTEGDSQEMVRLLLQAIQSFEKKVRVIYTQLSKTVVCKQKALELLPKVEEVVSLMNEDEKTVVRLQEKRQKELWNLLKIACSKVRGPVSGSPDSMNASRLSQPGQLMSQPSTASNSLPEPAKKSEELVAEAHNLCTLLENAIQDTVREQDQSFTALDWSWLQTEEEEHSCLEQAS

SMILES	test	conditions	remaining binding
c1cnn2ncc(-c3ccnc(N4CCC45COC5)n3)c2c1	binding	1 µM	40%
O=C(c1ccc(Nc2ncc(Cl)c(-c3cc4ccccc4s3)n2)cc1)N1CCC(N2CCCC2)CC1	binding	1 µM	0.1%
CN1CCN(c2cnc3c(C4CCN(C(=O)c5ccc(OC(F)(F)F)cc5N)CC4)ncnc3c2)CC1	cell-free assay	1 µM	100%
C[C@@H]1CN(c2ccc3ncc(-c4ccc5[nH]nc(C6CC6)c5c4)n3n2)C[C@H](C)O1	binding	0.5 µM	89%
N[C@H]1CCN(c2nccc(-c3cnn4ncccc34)n2)C1	binding	1 µM	91%
COc1cnc(Nc2cccc(S(N)(=O)=O)c2)nc1N1CCN(c2ccccc2)CC1	binding	1 µM	94%
O=C(c1ccc(Nc2nccc(-c3cc4ccccc4s3)n2)cc1)N1CCC(N2CCCC2)CC1	binding	1 µM	0.1%
CCCOc1ccc([C@@H]2[C@@H](C(=O)O)[C@H](c3ccc4c(c3)OCO4)CN2CC(=O)Nc2c(CC)cccc2CC)cc1	cell-free assay	1 µM	94%
CN(CCCC(F)(F)F)c1nccc(-c2cnn3ncccc23)n1	binding	1 µM	100%
c1cncc(-c2cccc(Nc3nccc(NC4CCCCC4)n3)c2)c1	binding	10 µM	89%
CC(C)(C)c1ccc(-c2nc(CBr)nn2-c2cccc(O)c2)cc1	cell-free assay	10 µM	70%
O=C(NCCCN1CCOCC1)c1ccc(Nc2ncc(Cl)c(-c3ccc(Cl)s3)n2)cc1	binding	1 µM	23%
CNC(=O)[C@@H]1CC[C@@H](n2c(-c3ccc4cnccc4c3)nc3ccc(C(=O)NCc4cccc(C(N)=O)c4)cc32)C1	binding	1 µM	100%
C[C@H]1CCN(c2nccc(-c3cnn4ncccc34)n2)C1	binding	1 µM	64%
CN(C)c1ncnc(-c2ccc3nc(Nc4cc(CN5CCN(C(=O)CC(F)(F)F)CC5)ccn4)[nH]c3c2)c1Cl	cell-free assay	1 µM	80%
CN(C)c1nccc(-c2cnn3ncccc23)n1	binding	1 µM	84%
O=C(O)c1cc(-c2ccc(C3CCNCC3)cc2)c2ccc(-c3ccc(C(F)(F)F)cc3)cc2c1	cell-free assay	1 µM	100%
O=C(NCC1CCOCC1)c1n[nH]cc1NC(=O)c1c(F)cccc1F	binding	1 µM	92%
CNCc1ccccc1-c1csc([C@H](C)Nc2nc(C)nc3cc(OC)c(OC)cc23)c1	cell-free assay	1 µM	83%
FC(F)(F)Oc1cccc(-c2cnc3ccc(-c4ccncc4)nn23)c1	cell-free assay	5 µM	56%
CC(=O)N1CCC(c2ccc(C(=O)NC3=NCCN3)cc2C(F)(F)F)CC1	cell-free assay	1 µM	85%
Cc1cnn2ncc(-c3ccnc(N(C)C)n3)c2c1	binding	1 µM	53%
CN(C)CC#Cc1ccc(OCCCc2sc(N3CCc4cccc(C(=O)Nc5nc6ccccc6s5)c4C3)nc2C(=O)O)c(F)c1	cell-free assay	1 µM	72%
CC1CCCN1c1nccc(-c2cnn3ncccc23)n1 (centres unmarked)	binding	1 µM	100%
CCOC(=O)c1cc2cc(-c3cc(C(=O)NCc4ccc(C(=O)O)cc4)nn3C)ccc2[nH]1	cell-free assay	0.1 µM	100%
C[C@@H](c1ccc(-n2cnc3c(N)ncnc32)cc1)N1CCc2nn(C)c(Cc3ccccc3)c2C1=O	binding	0.1 µM	68%
